Molecules are shown by their SMILES. Screen size: about 360,000 compounds; about 1,100 (0.31%) were called active. What follows is part of a selection rich in actives, with near analogues and random picks from the rest. A number with no mark means an inactive call.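 Rule for the calls: active = activation above the run cutoff, the mean activation of all test compounds plus 3 SD (cut at about 18% in these data); inactive = the rest.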

The test deals with Muscarinic acetylcholine receptor M5 (Homo sapiens) (UniProt P08912). The test can be described thus: human M5 muscarinic receptor positive allosteric modulators, primary screen, CHO-K1 cells, Fluo-8 calcium fluorescence (AID 624038). The note with it: CHO-K1 hM5, Fluo-8 calcium, ACh EC20 PAM; at 3 µM; stronger effect = higher value; 0% = ACh EC20, 100% = ACh EC100. The procedure, abridged: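 System: CHO-K1 hM5 cells. Reagent: acetylcholine, EC20 level. Compound dosing: single dose, 3 µM nominal final test concentration. Timing: Post-acetylcholine fluorescence recording 140 s. Detection: Fluo-8 calcium fluorescence. Read-out: % activation, ACh-normalized. Benchmarks: ACh EC20 and EC100 wells. Repeats: singlicate, one well per test compound.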
Muscarinic acetylcholine receptor M5 (Homo sapiens), sequence (P08912 whole entry, looked up): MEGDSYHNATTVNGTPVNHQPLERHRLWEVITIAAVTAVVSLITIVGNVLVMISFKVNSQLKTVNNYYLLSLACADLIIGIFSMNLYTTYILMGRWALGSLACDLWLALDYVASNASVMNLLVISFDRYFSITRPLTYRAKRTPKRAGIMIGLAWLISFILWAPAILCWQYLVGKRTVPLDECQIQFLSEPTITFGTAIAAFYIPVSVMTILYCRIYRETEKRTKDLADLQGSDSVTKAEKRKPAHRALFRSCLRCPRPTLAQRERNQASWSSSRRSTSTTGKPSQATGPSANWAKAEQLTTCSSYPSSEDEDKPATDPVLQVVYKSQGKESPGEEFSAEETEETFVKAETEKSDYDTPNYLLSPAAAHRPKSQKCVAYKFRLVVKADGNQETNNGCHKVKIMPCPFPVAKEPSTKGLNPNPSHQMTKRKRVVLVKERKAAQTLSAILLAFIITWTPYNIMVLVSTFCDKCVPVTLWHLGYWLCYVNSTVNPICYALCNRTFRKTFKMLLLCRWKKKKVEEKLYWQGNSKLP
As for `CN1CCC(=NNC(=O)CN(c2cccc(Cl)c2)S(C)(=O)=O)CC1`, the activation was 7.47%.

For `CCOc1ccc(NC(=O)CCC(=O)NNC(=O)NC2CCCCC2)cc1`, the activation is 21.3% (active).

In the case of `CCOC(=O)CC1(NC(=O)c2cc(COc3cncc(Cl)c3)on2)CCCCC1`, the activation was -12.1%.

On to `CCNC(=S)NNC(=O)C1CCN(Cc2ccccc2)CC1`, for which the activation is 22.7% (active).

With `O=C(CNc1cccc(S(=O)(=O)N2CCCCC2)c1)Nc1ccccc1F`, the activation was 2.99%.

`O=C(CNC(=O)COc1ccccc1)NCCc1ccccn1`: the activation was -11%.

Turning to `COc1ccc(-c2c(C#Cc3ccccc3)c3ccccc3n2C)cc1`, the activation was 0.62%.

On to `COc1ccc(NS(=O)(=O)c2ccc(C)c(C(=O)N(C)Cc3ccc(OC)cc3OC)c2)cc1`, for which the activation was -3.1%.

For `O=S(=O)(NCCc1ccccc1)c1ccccc1`, the activation was 20.4% (active).

On to `COc1cc(C(=O)NC2CCN(C)CC2)ccc1Nc1ncc2c(n1)N(C1CCC(O)CC1)CCC(=O)N2C` (stereo not drawn), for which the activation is -2.26%.

Turning to `O=C(Nc1cccc(C(=O)O)c1)/C(=C\c1ccccc1)NC(=O)c1ccc(Br)o1`, the activation is -2.27%.

As for `COc1cc(C(=O)OCC(=O)NC(C)CCc2ccccc2)cc(OC)c1OC` (stereo not drawn), the activation was -10.1%.

For the compound `COc1cccc(N(CC(=O)NC2CCCCCC2)S(=O)(=O)c2ccccc2)c1`, the activation is -3.45%.

Regarding `C=CCN1C(=O)C(O)(CC(=O)c2ccc(Cl)cc2)c2ccccc21` (stereo not drawn), the activation was 12.2%.

Take `Cc1ccc2[nH]c(=O)c(CN(C)S(=O)(=O)c3cccc4nonc34)cc2c1`: the activation was 4.24%.

Take `CCOC(=O)c1cnc(-n2nc(C)cc2C)nc1-n1nc(C)cc1C`: the activation was 37.3% (active).

Take `CCOC(=O)CNC(=O)/C=C/c1c(Cl)cccc1Cl`: the activation was 20.4% (active).

In the case of `CCCNC(=O)C1(C)CCN(Cc2ccc(Cl)c(Cl)c2)C1` (stereo not drawn), the activation is 0.24%.

`FC(F)(F)c1ccnc(Oc2ccc(C3=NCCS3)cc2)c1`: the activation was -0.95%.

With `CCC(C)NC(=O)c1ccccc1NC(=O)c1ccccc1N(C)S(C)(=O)=O` (stereo not drawn), the activation is 2.75%.

On to `N#CC1=C(N)OC2=C(C(=O)CCC2)C1C1CC=CCC1` (stereo not drawn), for which the activation is -4.35%.

Take `CC(=O)N1CC[n+]2c(-c3ccc([N+](=O)[O-])cc3)csc21`: the activation is 20% (active).

For the compound `CCn1ccnc1CN(C)C(=O)c1ccc2nc(Cc3ccc(OC)cc3)oc2c1`, the activation was -3.69%.

Consider `OC[C@H]1O[C@@H](c2nc(-c3nc(-c4ccc(F)cc4)no3)cs2)[C@H](O)[C@@H](O)[C@H]1O`, for which the activation was -2.26%.

`O=C(NCc1ccco1)c1cccc(-c2ccc3nncn3c2)c1`: the activation is -4.68%.

On to `CC(NC(=O)c1cc2cc(Cl)ccc2oc1=N)c1ccccc1` (stereo not drawn), for which the activation was 35.2% (active).

Turning to `Cc1ccc(NC(=O)N2CCSc3ccccc32)cc1`, the activation was -6.2%.

In the case of `Cc1c(-c2ccccc2)nc(N)c(C#N)c1-c1cccs1`, the activation was -5.86%.

On to `CCOc1cc(C(C(=O)NCC2CCCO2)N(C(=O)Cn2nnc3ccccc32)c2cccc(OC)c2)ccc1O` (stereo not drawn), for which the activation is 19% (active).

As for `CC(=O)Oc1ccc(-c2cccc(C(=O)N3CCCCC3)c2)cc1`, the activation is -3.42%.

In the case of `O=C(CCC(=O)n1ncc2ccccc21)NCc1ccccc1Cl`, the activation was -1.46%.

As to `O=C(NNC(=O)C1CCC1)c1ccccc1`, the activation is 2.72%.

With `Cc1ccc(S(=O)(=O)N(C)C)cc1NC(=O)/C=C/c1cccs1`, the activation is -1.18%.

Regarding `CCN(CC)Cc1csc2ccc(Br)cc12`, the activation was -8.32%.

For the compound `CCCCNC(=O)OC1CC2CC1[C@H]1CCCCN1C2=O` (stereo partly drawn), the activation is 0.25%.

As to `CSc1ncc(C(=O)NCCCc2ccccc2)c(C)n1`, the activation was -2.95%.

Turning to `Cc1ccc(S(=O)(=O)N(C)C)cc1NC(=O)COC(=O)/C=C/c1cccs1`, the activation is 1.46%.

For the compound `CCN(CC(=O)Nc1c(F)cccc1F)C(=O)c1ccc(Sc2nncn2C)c([N+](=O)[O-])c1`, the activation is 0.28%.

Take `Cc1nn(C)c(C)c1Sc1ccccc1N`: the activation was -3.24%.

`COc1ccc(C(C(=O)NCC2CCCO2)N(C(=O)Cn2nnc3ccccc32)c2ccc(NC(C)=O)cc2)cc1OC` (stereo not drawn): the activation was 5.16%.

As for `Brc1cccc(-c2nnc3n2CCC3)c1`, the activation is -2.96%.

Regarding `CCC(=O)c1ccc(OCC(O)CN2CCN(c3cccc(C(F)(F)F)c3)CC2)cc1` (stereo not drawn), the activation was -10.8%.

Consider `C/C(=N\NC(=S)NC(C)C)c1ccc(C(C)(C)C)cc1`, for which the activation is 8.71%.

As for `CCOC(=O)c1c(NC(=O)NC(C)(C)C)sc2c1CCN(C)C2`, the activation was -2.43%.

On to `c1ccc(CCc2ccccn2)cc1`, for which the activation is -5.1%.

As for `Cc1ccc(C(=O)NC2CCN(C(=O)Nc3ccccc3Cl)CC2)cc1`, the activation is -7.16%.

Consider `CCCCc1ccc(NC(=O)NCc2cccnc2)cc1`, for which the activation was 2.66%.

Consider `Cc1cccc(-n2nc3c(c2NC(=O)c2cc4ccccc4o2)CS(=O)(=O)C3)c1`, for which the activation was 0.74%.

Turning to `CC(N)C12CC3CC(CC(O)(C3)C1)C2` (stereo not drawn), the activation was -3.44%.

Take `CC(C)CN1CCNC(=O)C1CC(=O)N(C)CC1CCOCC1` (stereo not drawn): the activation is 1.55%.

Regarding `CCOC(=O)c1ccc2c(c1)nc(SCC(=O)NC(C)C)n2CC`, the activation is 0.07%.

Regarding `Cc1ccc(C(=O)NC(C)c2ccccc2)cc1Br` (stereo not drawn), the activation was -0.29%.

As to `CCCCNC(=O)c1ccccc1NC(=O)c1ccccc1N(C)S(C)(=O)=O`, the activation was 21.6% (active).

With `O=C(NNC(=O)C1CCN(c2ncccn2)CC1)c1ccccc1`, the activation is 26.2% (active).

For `CCC(C(=O)NCc1ccc(OC)cc1)n1nc(C)n2c(cc3occc32)c1=O` (stereo not drawn), the activation is 18.4% (active).

Consider `Cc1cc(C)cc(C(=O)N2CCN=C2SCc2ccc([N+](=O)[O-])cc2)c1`, for which the activation was -5.65%.

Regarding `CN(C)c1ccc(/C=N/NC(=O)C(O)c2ccc(Br)cc2)cc1` (stereo not drawn), the activation was 20.2% (active).

Take `COc1cc(Cn2c3ccc(NC(=O)CC(C)c4ccccc4)cc3c(=O)n2C)ccc1F` (stereo not drawn): the activation was -5.77%.

For the origin of these results see PubChem BioAssay AID624038 (The Scripps Research Institute Molecular Screening Center, 2012).
